The results in this text go back to publication PMC7237122 (OncoTargets and therapy, 2020).

The subject of series [1] is H22-tumor-bearing mice. Description: H22-tumor-bearing mice: tumor size, tumor weight, HE staining. The class given is in vivo. The settings on record: for tumor inhibition rate (TIR), tumor weight: 5-Fu ip 200 mg/kg twice a week, SOLB ip 100 mg/kg once daily, 8 days; for tumor size: H22-tumor-bearing mice, compared with model group. The essentials:
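In H22-inoculated male Kunming mice (tumors 100~150 mm3, randomised 10~12/group), treatment ran 8 days (daily test agents; 5-Fu twice weekly). Tumor size was measured by Vernier calipers. Tumors were excised after a 16 h fast and ether euthanasia. Inhibition rate was taken from mean tumor indices of drug versus model groups. Tissue was fixed overnight in 4% buffered paraformaldehyde for HE. Mean ± standard error; ANOVA.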

The test system of series [2] is H22-tumor-bearing mice. Put plainly: H22-tumor-bearing mice: tolerability. The series is classed as in vivo. The settings on record: for mice analyzed / mice in group: 5-Fu ip 200 mg/kg twice a week, SOLB ip 100 mg/kg once daily, 8 days. In outline:
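Animals bearing 7-day H22 tumors (male Kunming, 10~12/group) were treated once daily 09:00–10:00 for 8 days (test agents ip or po); 5-Fu ip 200 mg/kg was given twice weekly. Appearance and behaviour were observed, and diarrhea, irritation and emaciation were recorded. Body weight was followed over therapy. Liver was fixed overnight in 4% buffered paraformaldehyde for HE.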

For another series, the system named is ALT and AST. Put plainly: H22-tumor-bearing mice: liver function. The settings on record: blood of H22-tumor-bearing mice, compared with model group. The series is classed as in vivo. In outline: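 H22 ascites cells were injected into male Kunming mice; tumors of 100~150 mm3 at 7 days were randomised (10~12/group) against saline model and uninoculated normal groups. Test agents were given daily for 8 days (ip 100 mg/kg; po 400 or 720 mg/kg). After a 16 h fast, blood was taken from the eyes for ALT and AST. Mean ± standard error; ANOVA.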

In the next series the test system is IL-6. Put plainly: H22-tumor-bearing mice: IL-6 ELISA of serum and tumor. The settings on record: for IL-6 concentration, tumor ELISA: tumor tissue, compared with model group. The series is classed as in vivo. The essentials:
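Male Kunming mice (20~22 g) bearing H22 tumors (100~150 mm3 at day 7, 10~12/group) were dosed 8 days: test agents ip 100 mg/kg or po 400/720 mg/kg daily, or 5-Fu ip 200 mg/kg twice weekly. Mice were fasted 16 h and ether-euthanised. IL-6 was measured by ELISA in eye-collected blood and in liquid-nitrogen-frozen tumor tissue. Mean ± standard error; ANOVA.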

Series [3] relates to JAK2, Tyr705-p-STAT3, Ser725-p-STAT3. Put plainly: H22-tumor-bearing mice: Western blotting of tumor tissue. The series is classed as in vivo. The settings on record: compared with model group.
In series [4] the test system is SMMC-7721 cells. Description: MTT analysis of SMMC-7721 cells. The series is classed as cell-based. In outline:
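SMMC-7721 cells (Shanghai Institute of Cell Biology) were incubated with test extract or compounds, and growth was read by MTT. Mean ± standard error; ANOVA, P<0.05.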

Series [5] has as its system SMMC-7721 cells. Description: Hochest apoptosis test in SMMC-7721 cells. The series is classed as cell-based. The settings on record: concentration not given. The essentials:
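Apoptosis in SMMC-7721 cells exposed to test extract or compounds was assessed by Hoechst staining per kit instructions. Mean ± standard error; ANOVA.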

On to `O=c1[nH]cc(F)c(=O)[nH]1` [5-Fu, 5-fluorouracil], for which, in the series with H22-tumor-bearing mice [1], the “tumor inhibition rate (TIR), tumor weight” value was determined as 91.94% and the tumor size result is given as “the smallest”. For the same molecule, the “HE staining of tumor tissue” value in the series with H22-tumor-bearing mice [1] (chromatin condensation and nuclear shrinkage, compared to model group) is recorded as “good”. Besides, in the series on H22-tumor-bearing mice [2], the “mice analyzed / mice in group” value is given as 10/12. In the series with H22-tumor-bearing mice [2] (therapeutic period), the “appearance and behavior (adverse reactions)” value is “diarrhea and alopecia, their appetite was poor”; the weights of mice entry was “steadily increased during the therapeutic period except in the 5-Fu group”. Further, the “liver function: ALT and AST levels” value with ALT and AST is “the best”. Moreover, in the series with IL-6, the “IL-6 concentration, serum ELISA” value is reported as “increasing not decreasing IL-6” and the “IL-6 concentration, tumor ELISA” value was “higher than the model group”. Moreover, the “protein expressions of JAK2, Tyr705-p-STAT3, Ser725-p-STAT3 (Western)” value in series [3] is “could inhibit protein expressions of JAK2, Tyr705-p-STAT3, and Ser725-p-STAT3”.

`O=C(/C=C/c1ccc(O)cc1)CC(=O)/C=C/c1ccc(O)cc1` [BIS, bisdemethoxycurcumin]: the “growth of SMMC-7721 cells (MTT)” value in the series on SMMC-7721 cells [4] is listed as “could inhibit the growth of SMMC-7721 cells in a dose-dependent manner”.

As for `O=C(O)/C=C/c1ccc(O)c(O)c1` [CAF, caffeic acid], in the series on SMMC-7721 cells [4], the “growth of SMMC-7721 cells (MTT)” value is reported as “no obvious effects”.

For the molecule `OC[C@H]1O[C@@H](O[C@@H]2OC=C[C@H]3[C@H](O)[C@@H]4O[C@]4(CO)[C@@H]23)[C@H](O)[C@@H](O)[C@@H]1O` [CAT, catalpol], in the series with SMMC-7721 cells [4], the “growth of SMMC-7721 cells (MTT)” value is given as “no obvious effects”.

As for `O=C(/C=C/c1ccc(O)c(O)c1)O[C@@H]1C[C@](O)(C(=O)O)C[C@@H](O)[C@H]1O` [CHL, chlorogenic acid], the “growth of SMMC-7721 cells (MTT)” value with SMMC-7721 cells [4] was “no obvious effects”.

Turning to `COc1cc(/C=C/C(=O)CC(=O)/C=C/c2ccc(O)c(OC)c2)ccc1O` [CUR, curcumin], in the series with SMMC-7721 cells [4], the “growth of SMMC-7721 cells (MTT)” value is on record as “could inhibit the growth of SMMC-7721 cells in a dose-dependent manner”.

Take `O=C1C[C@@H](c2ccc(O[C@@H]3O[C@H](CO)[C@@H](O)[C@H](O)[C@H]3O)cc2)Oc2cc(O)ccc21` [LIQ, liquiritin]: the “growth of SMMC-7721 cells (MTT)” value with SMMC-7721 cells [4] is “no obvious effects”.

Turning to `COc1cc2c(c(OC)c1OC)-c1c(cc3c(c1OC)OCO3)CC(C)C(C)C2` (stereo not shown) [SCHB, schisandrin B], the “growth of SMMC-7721 cells (MTT)” value in the series with SMMC-7721 cells [4] was “could inhibit the growth of SMMC-7721 cells in a dose-dependent manner”.

In the case of `COc1cc2c(c(OC)c1OC)-c1c(cc3c(c1OC)OCO3)C[C@H](C)[C@@](C)(O)C2` [SOLB, schisandrol B], the “growth of SMMC-7721 cells (MTT)” value in the series with SMMC-7721 cells [4] is on record as “could inhibit the growth of SMMC-7721 cells in a dose-dependent manner”. Further, the “effect on apoptosis (Hochest), pure compounds” value (“effect on apoptosis (Hochest)” for short) in the series on SMMC-7721 cells [5] is “an active ingredient of DWYG extract”. In addition, in the series with H22-tumor-bearing mice [1], the “tumor inhibition rate (TIR), tumor weight” value turned out to be 34.98% and the tumor size entry is on record as “effective but not better than 5-Fu”. In addition, the “mice analyzed / mice in group” value with H22-tumor-bearing mice [2] was 12/12. In the series on ALT and AST, the “liver function: ALT and AST levels” value is on record as “effective”. Besides, in the series on IL-6, the “IL-6 concentration, serum ELISA” value is on record as “less than 5-Fu but more than DWYG extract” and the “IL-6 concentration, tumor ELISA” value was “less than in the model group”. The “protein expressions of JAK2, Tyr705-p-STAT3, Ser725-p-STAT3 (Western)” value in series [3] was “could inhibit protein expressions of JAK2, Tyr705-p-STAT3, and Ser725-p-STAT3”.

demethoxycurcumin: the “growth of SMMC-7721 cells (MTT)” value in the series on SMMC-7721 cells [4] is “could inhibit the growth of SMMC-7721 cells in a dose-dependent manner”.

Regarding deoxyschizandrin, in the series with SMMC-7721 cells [4], the “growth of SMMC-7721 cells (MTT)” value is on record as “could inhibit the growth of SMMC-7721 cells in a dose-dependent manner”. Also, the “effect on apoptosis (Hochest)” value in the series with SMMC-7721 cells [5] was “not good”.

Turning to schisandrol A [SOLA], in the series with SMMC-7721 cells [5], the “effect on apoptosis (Hochest)” value is given as “not good”.

In the case of schisantherin A [SINA], in the series with SMMC-7721 cells [4], the “growth of SMMC-7721 cells (MTT)” value was “could inhibit the growth of SMMC-7721 cells in a dose-dependent manner”.
